Data reported in the EternaBench riboswitch data.

System: MS2 coat protein
Experiment: apparent Kd, MS2 coat protein; higher = weaker binding; RNA-MaP array; FMN 200 µM where present
In short: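 Green signal from SNAP-549-labelled MS2 coat protein was normalised to red-channel RNA signal and to the median Fmax of control clusters. The protein was titrated from 0.7 or 1.5 nM, doubling to 3 µM, without and then with constant ligand, over designs transcribed by stalled E. coli RNA polymerase on Illumina sequencing-chip clusters, in 100 mM Tris-HCl pH 7.5, 80 mM KCl, 4 mM MgCl2, BSA, DTT, yeast tRNA and Tween-20. The apparent Kd is the median of filtered per-cluster binding-curve fits.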

[1] = designed as: ON switch for flavin mononucleotide, no ligand
[2] = ligand present: flavin mononucleotide, designed as: ON switch for flavin mononucleotide
[3] = designed as: OFF switch for flavin mononucleotide, no ligand
[4] = ligand present: flavin mononucleotide, designed as: OFF switch for flavin mononucleotide

Sequence	apparent Kd [1]	apparent Kd [2]	apparent Kd [3]	apparent Kd [4]
AAUCCACAUGAGGAUCACCCAUGUCAGGAAAUGACAGGAUAUAGCGAAAAAAAAAAAAAGCUAGAAGGGUCUAAUU	175 nM	67.5 nM	–	–
UGUGUGAGACAGGAUAUGCCGGAUAUAUUACUGGUAGAAGGGUCUACAUGAGGAUCACCCAUGUGGCCGGCCGG	–	–	18 nM	29.1 nM
GUGGCAUACCGAGGAUAUUCAUAUAAUAAAUAAACAUGAGGAUCACCCAUGUGGCGAAAGCCUUGGGAGAAGGCGGAAUGCUAC	574 nM	38.2 nM	–	–
AACAGGACAGGAUAUACAUGAGGAUCACCCAUGUGAGAAUUAAGCAGCGUACCACACAGUAGAAGGGUCAUGGA	–	–	46.7 nM	40 nM
UUGGAGUACGUAGGAUAUGUAGGAUAUUCCUACAUGAGGAUCACCCAUGUAUGAAUGGAAGAAGGACAGAAGGACGUGCUCCAU	19.8 nM	13.9 nM	–	–
UUUAUGUGAGGAUAUCAGUAGUAAAAAAAUAAAAUUACUACUGAGAAGGCACAUGAGGAUCACCCAUGUCCUUC	–	–	18.6 nM	20 nM
UGUCGGAGCAGAGGAUAUACAUGAGGAUCACCCAUGUAAAUGGAAUAAGCCUGGAAACAGGCAAUGUAGAAGGCUGCUCCGACA	–	–	69 nM	628 nM
UGGUAUUAGGGAGGAUAUGGGAAGAUACAUGAGGAUCACCCAUGUUUAAGAAUGCCGAGAGGCAACUAGAAGGCCCUAGUACCU	500 nM	20.3 nM	–	–
CUUUUGUGAGGAUAUUAGUAGUAAAUAAAUAAAAUUACUAUUGAGAAGGCACAUGAGGAUCACCCAUGUUCCUC	–	–	31.4 nM	182 nM
GGAGCCCAGUCAGGAUAUGUAACGCUAAGGCUGUUACAUGAGGAUCACCCAUGUUUCACCGUGAAACAGAAGGGACAAUUGGCG	500 nM	147 nM	–	–
AACAAGCAAGGAUAUACAUGAGGAUCACCCAUGUCGUCUAAACGUACAUGCUACUCUUGUAGAAGGUGCAAAAU	–	–	129 nM	537 nM
GUACCUUAUGAGAAGGCGGUCAUGAAACAUGAUCGAGGAUAUCAUGUAAACAUGAGGAUCACCCAUGUAUGGGUAUUAUGGUAG	70.2 nM	13.8 nM	–	–
AUUACCAGAGGAUAUGCGAGGGUGUACCUCCCACAGCGAAAACAUGAGGAUCACCCAUGUAGAAGGCUGAACAU	–	–	56.7 nM	46.3 nM
GCCCUCGCUGAGGAUAUUAUCUGGCUCGACUGAUAAGAAGGCAGUACAUGAGGAUCACCCAUGUGGUUCGUUCG	–	–	50.5 nM	142 nM
GGAUCGAAUGUGAGGAUAUGCUGGUCCUUGGAUCAGCAGAAGGCACAUGAGGAUCACCCAUGUGUUCCCGGUCC	–	–	79.5 nM	716 nM
UGGGUGGUAUGAGGAUAUGCGCGCGAAACGCGCGCAGAAGGCAUGUCAAUAGACAUGAGGAUCACCCAUGUAUUAUCCAUCCAA	412 nM	28.3 nM	–	–
AAUAUUUUUUGAGGAUAUUCAUACACUGUAUACGGAGAAGGCAAACAAUCAUGAGGACAUGAGGAUCACCCAUGUUGUGACCAU	20.1 nM	12.8 nM	–	–
UAAAUUUUAUGAUAUUAUGACAUUAGAAGGCUAUACAUGUUGAUACAUGAGGAUCACCCAUGUAUAGAGGAUAUAGACAAUUAU	–	–	44.1 nM	100 nM
CGCCGACAUGAGGAUCACCCAUGUCACAACUGGUCAGGAUAUGGUAUGAUUUGGCUAUUGCCAGAAGGGACCUCAG	50.5 nM	21 nM	–	–
CGUGCGUCGACAGGAUAUACAGAUUGGCUCCGGUACAUGAGGAUCACCCAUGUAGAAGGGUCACGCACGGUUAGUUCGUUAUUA	–	–	8.88 nM	40.9 nM
UUGAUGUGAGGAUAUGUGAUCUGCCUUCUAUAUAGAUGAUUACAGAAGGCACAUGAGGAUCACCCAUGUAGAUC	–	–	78.5 nM	58.9 nM
AUUUCGUUAGCAGGAUAUGGACAGGCCUGUCCGUAUUGAGUCAGUAACAUGAGGAUCACCCAUGUCCAGAAGGGCUCGAAGUUA	–	–	8.15 nM	15.8 nM
GCGCGCGCAGGAUAUACAAUGCGCGCGCGAAAGUGUGUGUUACAUGAGGAUCACCCAUGUAGAAGGGUGUGUGU	–	–	539 nM	492 nM
GCGUAAUUGAUCCUAUUUACCAACAUGAGGAUCACCCAUGUGCAGGAUAUGCUAAAGAUAGAUAAGCAGAAGGGCAUUUACCGC	–	–	47 nM	211 nM
AAUAUACAUGAGGAUCACCCAUGUUUUGGUGCAUGAGGAUAUAAAAACAAUUACAUAAAGUUAGAAGGCAUGAAUA	54.9 nM	47.9 nM	–	–
GUCGGCUCGUGAGGAUAUACAACACUGCUUCGGCAGUGUAUUAAGAUCACAUGAGGAUCACCCAUGUAGAAGGCACGAGCUGAU	–	–	13.8 nM	221 nM
GAGGUAUAAGGAUAUACAUAGAUACAGACACAUGUUCAAGUACAUGAGGAUCACCCAUGUAGAAGGUAUAUAUC	–	–	33.6 nM	30.6 nM
GCGUUGAACGAGAAGGCCAAUACAUGAGGAUCACCCAUGUUAAGUUGUUUUGGAGGAUAUCGAACACAUUCAAUAUUGCAACGC	–	–	6.06 nM	5.65 nM
